Source: ChEMBL document CHEMBL3526116, “Toxicological evaluation of acyl glucuronides of nonsteroidal anti-inflammatory drugs using human embryonic kidney 293 cells stably expressing human UDP-glucuronosyltransferase and human hepatocytes” (Drug Metab Dispos, 2011)

Columns and labels:
[1] = molecular target: T1, UDP-glucuronosyltransferase 1A3 (Homo sapiens, UniProt P35503); assay: Activity of human UGT1A3 expressed in HEK293 cells assessed as enzyme-mediated ibuprofen acyl-beta-D-glucuronide formation at 1 mM measured at 24 hrs by LC-MS/MS analysis; assay type: ADME, cell-based; details: hek293, 24 h, 1000 µM
T1 sequence (P35503 whole entry): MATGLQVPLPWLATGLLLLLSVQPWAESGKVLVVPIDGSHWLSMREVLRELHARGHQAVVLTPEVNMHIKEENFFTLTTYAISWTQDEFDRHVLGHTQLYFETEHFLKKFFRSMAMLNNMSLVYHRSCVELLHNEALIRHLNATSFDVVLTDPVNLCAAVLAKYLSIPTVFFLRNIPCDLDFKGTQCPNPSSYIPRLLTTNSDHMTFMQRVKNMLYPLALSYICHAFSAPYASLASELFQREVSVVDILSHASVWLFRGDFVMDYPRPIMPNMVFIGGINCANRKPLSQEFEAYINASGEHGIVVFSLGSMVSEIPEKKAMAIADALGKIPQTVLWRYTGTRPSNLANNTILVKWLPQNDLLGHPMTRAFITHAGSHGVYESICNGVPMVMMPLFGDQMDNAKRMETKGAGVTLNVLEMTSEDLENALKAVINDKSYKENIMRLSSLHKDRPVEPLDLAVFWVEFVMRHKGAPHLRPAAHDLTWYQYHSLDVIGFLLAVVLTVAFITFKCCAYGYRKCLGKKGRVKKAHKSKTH
Summary of the method: (§1)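 HEK293 stably expressing human UGT1A3 (G418-selected), 2 x 10^5 cells/well in 1 mL DMEM with 0.5% FBS, exposed immediately to drug for 6, 12 or 24 h; DMSO ≤0.1% final. Cells and medium separated by centrifugation, cell fraction resuspended in PBS; aliquots mixed 1:1 with methanol/acetic acid (100:1), spun, supernatant analysed by LC-MS/MS. Triplicate determinations, mean ± SD.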

Hepatocyte [2] = assay: Cytotoxicity against human hepatocytes assessed as decrease in cell viability by measuring intracellular ATP content at 1 mM measured at 6 hrs by CellTiter-Glo luminescent assay in absence of acyl glucuronidation inhibitor (-)-borneol; assay type: cell-based; details: 1000 µM
Summary of the method: (§2)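 Human hepatocytes (pooled, cryopreserved), 2 × 10^4 cells/well on collagen in HCM with 0.5% FBS and 10 nM estradiol; 30-min preincubation ± 1 mM (-)-borneol, then drug 6 h. Intracellular ATP measured by CellTiter-Glo luminescence, percent of control cells. Triplicates, mean ± SD.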

HEK293 [3] = assay: Cytotoxicity against HEK293 cells expressing UGT1A4 assessed as decrease in cell viability at 1 mM by MTT assay; assay type: ADME, cell-based; details: human, hek293, 1000 µM; TDE = time-dependent effect
HEK293 [4] = assay: Cytotoxicity against HEK293 cells expressing UGT1A4 assessed as decrease in cell viability by measuring intracellular ATP content at 1 mM by CellTiter-Glo luminescent assay; assay type: ADME, cell-based; details: human, hek293, 1000 µM; TDE = time-dependent effect
Summary of the method: (§3)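 UGT1A3 or UGT1A4 stable HEK293 cells, 2 x 10^4 cells/well in 0.1 mL DMEM with 0.5% FBS, drug for 6, 12 or 24 h. Viability from intracellular ATP via CellTiter-Glo luminescence, expressed as percent of control cells. Mean ± SD of triplicates.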

HEK293 [5] = assay: Cytotoxicity against mock transfected HEK293 cells assessed as decrease in cell viability at 1 mM by MTT assay; assay type: cell-based; details: human, hek293, 1000 µM; TDE = time-dependent effect
HEK293 [6] = assay: Cytotoxicity against mock transfected HEK293 cells assessed as decrease in cell viability by measuring intracellular ATP content at 1 mM by CellTiter-Glo luminescent assay; assay type: cell-based; details: human, hek293, 1000 µM; TDE = time-dependent effect
Summary of the method: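 Mock-transfected HEK293 cells seeded at 2 x 10^4 cells/well in DMEM with 0.5% FBS, drug added at once and incubated 6, 12 or 24 h. Viability read either by WST-8 (CCK-8) formazan absorbance at 450 nm or by intracellular ATP luminescence (CellTiter-Glo), as percent of control cells; mean ± SD of triplicates. Final DMSO ≤0.1%.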

HEK293 [7] = assay: Cytotoxicity against HEK293 cells expressing UGT assessed as decrease in cell viability at 1 mM measured up to 72 hrs by MTT assay; assay type: ADME, cell-based; details: human, hek293, 72 h, 1000 µM
Summary of the method: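 Mock and UGT1A3/UGT1A4 stable HEK293 cells given drug for up to 72 h; viability measured by WST-8-based MTT assay.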

Hepatocyte [8] = assay: Cytotoxicity against human hepatocytes assessed as decrease in cell viability by measuring intracellular ATP content at 1 mM measured at 6 hrs by CellTiter-Glo luminescent assay in presence of acyl glucuronidation inhibitor (-)-borneol; assay type: cell-based; details: 1000 µM; summary of the method: as §2
Hepatocyte [9] = assay: Cytotoxicity against human hepatocytes assessed as decrease in cell viability at 1 mM measured at 6 hrs […] in presence of acyl glucuronidation inhibitor (-)-borneol; assay type: cell-based; details: 1000 µM
Hepatocyte [10] = assay: Cellular uptake in human hepatocytes at 1 mM measured at 6 hrs by LC-MS/MS analysis in presence of acyl glucuronidation inhibitor (-)-borneol; assay type: ADME, cell-based; details: 1000 µM
Summary of the method: (§4)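 Cryopreserved pooled human hepatocytes on collagen-coated wells, 2 × 10^5 cells/well in HCM medium with 0.5% FBS, preincubated 30 min with or without 1 mM (-)-borneol, then drug for 6 h; DMSO ≤0.2% final. Parent drug in cell fraction measured by LC-MS/MS after methanol/acetic acid extraction. Mean ± SD of triplicates.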

Hepatocyte [11] = assay: Cellular uptake in human hepatocytes at 1 mM measured at 6 hrs by LC-MS/MS analysis in absence of acyl glucuronidation inhibitor (-)-borneol; assay type: ADME, cell-based; details: 1000 µM; summary of the method: as §4
HEK293 [12] = assay: Genotoxicity in HEK293 cells expressing UGT1A3 assessed as DNA strand breaks at 1 mM after 24 hrs by comet assay; assay type: toxicity, cell-based; details: human, hek293, 24 h, 1000 µM
Summary of the method: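 Alkaline comet assay: HEK/UGT1A3 cells seeded 24 h before, treated 24 h in DMEM with 0.5% FBS (vehicle 0.1% DMSO; MMS 0.1 mM positive control). Cells embedded in LMP agarose, lysed 1 h at 4°C at pH 10, unwound 30 min in NaOH/EDTA, electrophoresed 300 mA 20 min, ethidium-stained; tail moment scored on 150-180 comets over >3 experiments, median (IQR).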

[13] = molecular target: T2, UDP-glucuronosyltransferase 1A4 (Homo sapiens, UniProt P22310); assay: Activity of human UGT1A4 expressed in HEK293 cells assessed as enzyme-mediated ibuprofen acyl-beta-D-glucuronide formation at 1 mM measured at 24 hrs by LC-MS/MS analysis; assay type: ADME, cell-based; details: hek293, 24 h, 1000 µM
T2 sequence (P22310 whole entry): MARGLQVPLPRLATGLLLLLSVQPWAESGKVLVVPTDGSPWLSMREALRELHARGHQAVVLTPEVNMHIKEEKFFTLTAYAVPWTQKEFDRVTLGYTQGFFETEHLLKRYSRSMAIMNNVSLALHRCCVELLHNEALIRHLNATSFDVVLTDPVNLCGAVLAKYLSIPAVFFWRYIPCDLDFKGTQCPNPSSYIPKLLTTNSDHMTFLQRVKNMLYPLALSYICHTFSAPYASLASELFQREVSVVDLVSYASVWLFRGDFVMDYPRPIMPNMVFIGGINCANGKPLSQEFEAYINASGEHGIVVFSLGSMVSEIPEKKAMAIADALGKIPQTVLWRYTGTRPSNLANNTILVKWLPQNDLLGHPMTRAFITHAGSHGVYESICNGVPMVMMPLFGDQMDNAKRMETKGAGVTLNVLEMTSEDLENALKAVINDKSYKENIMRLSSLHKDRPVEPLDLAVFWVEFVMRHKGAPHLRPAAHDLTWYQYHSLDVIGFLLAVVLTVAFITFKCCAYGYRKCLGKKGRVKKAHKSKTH
Summary of the method: (§5)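 HEK293 stably expressing human UGT1A4, 2 x 10^5 cells/well in DMEM with 0.5% FBS, drug exposure 6–24 h, DMSO ≤0.1% final. Acyl glucuronide in cell fraction and medium measured by LC-MS/MS after methanol/acetic acid (100:1) precipitation and centrifugation. Triplicate determinations.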

HEK293 [14] = assay: Cytotoxicity against HEK293 cells expressing UGT1A3 assessed as decrease in cell viability at 1 mM by MTT assay; assay type: ADME, cell-based; details: human, hek293, 1000 µM; TDE = time-dependent effect
HEK293 [15] = assay: Cytotoxicity against HEK293 cells expressing UGT1A3 assessed as decrease in cell viability by measuring intracellular ATP content at 1 mM by CellTiter-Glo luminescent assay; assay type: ADME, cell-based; details: human, hek293, 1000 µM; TDE = time-dependent effect; summary of the method: as §3
HEK293 [16] = assay: Cytotoxicity against HEK293 cells expressing UGT assessed as LDH leakage at 1 mM after 6 to 24 hrs by spectrophotometric analysis relative to total cell LDH level; assay type: ADME, cell-based; details: human, hek293, 1000 µM
Summary of the method: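 Stable UGT-expressing or mock HEK293 lines in DMEM with 0.5% FBS, 2 x 10^4 cells/well, drug for 6, 12 or 24 h. LDH released into medium read at 490 nm (690 nm reference); percentage calculated against maximum release from control cells lysed with 1% Triton X-100.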

[17] = molecular target: T1, UDP-glucuronosyltransferase 1A3; assay: Activity of human UGT1A3 expressed in HEK293 cells assessed as enzyme-mediated ketoprofen acyl-beta-D-glucuronide formation at 1 mM measured at 24 hrs by LC-MS/MS analysis; assay type: ADME, cell-based; details: hek293, 24 h, 1000 µM; summary of the method: as §1
[18] = molecular target: T2, UDP-glucuronosyltransferase 1A4; assay: Activity of human UGT1A4 expressed in HEK293 cells assessed as enzyme-mediated ketoprofen acyl-beta-D-glucuronide formation at 1 mM measured at 24 hrs by LC-MS/MS analysis; assay type: ADME, cell-based; details: hek293, 24 h, 1000 µM; summary of the method: as §5

CC(C)Cc1ccc(C(C)C(=O)O)cc1 (configuration not stated) [IBUPROFEN] was tested. Which Drug metabolism [1] did it give?
Its Drug metabolism is “metabolite_detected”.

What about the Activity (Hepatocyte [2]) of the same molecule?
Its Activity is “Toxic”.

And the Activity (HEK293 [3])?
Its Activity is “tde”.

What about the Activity (HEK293 [4]) of the same molecule?
The Activity was “tde”.

What about the Activity (HEK293 [5]) of the same molecule?
Its Activity is “tde”.

What about the Activity (HEK293 [6]) of the same molecule?
The Activity was “tde”.

What about the Activity (HEK293 [7]) of the same molecule?
The Activity was “Non-toxic”.

What about the Activity (Hepatocyte [8]) of the same molecule?
Its Activity is “Toxic”.

And the Activity (Hepatocyte [9])?
The Activity was “Toxic”.

What about the Drug uptake (Hepatocyte [10]) of the same molecule?
Its Drug uptake is “Active”.

And the Drug uptake (Hepatocyte [11])?
The Drug uptake was “Active”.

And the Activity (HEK293 [12])?
Its Activity is “Non-toxic”.

And the Drug metabolism [13]?
The Drug metabolism was “metabolite_not_detected”.

And the Activity (HEK293 [14])?
The Activity was “tde”.

And the Activity (HEK293 [15])?
The Activity was “tde”.

And the Activity (HEK293 [16])?
Its Activity is < 5.4%.

For CC(C(=O)O)c1cccc(C(=O)c2ccccc2)c1 (configuration not stated) [KETOPROFEN], which Drug metabolism [17] is on record?
Its Drug metabolism is “metabolite_detected”.

What about the Activity (HEK293 [3]) of the same molecule?
Its Activity is “tde”.

And the Activity (HEK293 [4])?
Its Activity is “tde”.

What about the Activity (HEK293 [5]) of the same molecule?
The Activity was “tde”.

What about the Activity (HEK293 [6]) of the same molecule?
The Activity was “tde”.

And the Activity (HEK293 [7])?
The Activity was “Non-toxic”.

What about the Activity (HEK293 [12]) of the same molecule?
Its Activity is “Non-toxic”.

And the Drug metabolism [18]?
The Drug metabolism was “metabolite_not_detected”.

What about the Activity (HEK293 [14]) of the same molecule?
The Activity was “tde”.

And the Activity (HEK293 [15])?
The Activity was “tde”.

And the Activity (HEK293 [16])?
Its Activity is < 5.4%.
